FLuc inhib CS: counter-screen for luciferase assay inhibitors: firefly luciferase inhibition; inhibition, % at 10 µM; hit rate 1.5% among 200,000; ATPLite firefly luciferase biochemical luminescence, 10 min;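 active means inhibition above about 50% when tested at 10 µM, limit read from the data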
Target sequence (P08659 whole entry, looked up): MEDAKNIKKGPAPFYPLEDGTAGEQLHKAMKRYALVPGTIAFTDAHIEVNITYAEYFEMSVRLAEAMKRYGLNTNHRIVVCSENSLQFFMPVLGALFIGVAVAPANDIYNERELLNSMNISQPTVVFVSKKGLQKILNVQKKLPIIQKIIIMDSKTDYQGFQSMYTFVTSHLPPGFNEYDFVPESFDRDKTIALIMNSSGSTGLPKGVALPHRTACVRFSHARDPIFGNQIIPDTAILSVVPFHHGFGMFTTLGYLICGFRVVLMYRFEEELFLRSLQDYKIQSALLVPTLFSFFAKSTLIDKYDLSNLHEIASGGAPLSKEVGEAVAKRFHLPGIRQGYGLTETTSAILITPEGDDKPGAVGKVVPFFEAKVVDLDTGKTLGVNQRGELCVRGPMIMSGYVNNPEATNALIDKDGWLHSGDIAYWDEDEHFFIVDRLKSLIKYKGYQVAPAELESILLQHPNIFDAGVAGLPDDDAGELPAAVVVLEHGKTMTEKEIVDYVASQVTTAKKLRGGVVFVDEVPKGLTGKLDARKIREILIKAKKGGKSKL
G6PDH counter: L. mesenteroides G6PDH inhibition counter-screen; Purified L. mesenteroides G6PDH, diaphorase/resazurin coupled fluorescence, 45 min; inhibition, % at 5 µM; hit rate 0.12% among 200,000; AID 1020; in the data active means inhibition above about 50%
Diaphorase act: diaphorase activation or chemical reduction counter-screen. Diaphorase/resazurin coupled assay, resorufin fluorescence, 16 min; hits give high values; 1 = vehicle wells, 0 = NADH-free wells. activation factor at 20 µM. hit rate 0.005% among 190,000. AID 1229;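 active means diaphorase activity raised at least twofold by the compound at 20 µM; inactive means activation factor below 2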
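Material: Clostridium kluyveri diaphorase, purified enzyme; Quantity: enzyme 0.07 U/mL final; Medium: HEPES pH 7.4 buffer with MgCl2 and Tween 20; Dosing: single compound dose of 20 µM, 1% DMSO final; Schedule: 16 min reaction at room temperature; Measured by: red resorufin fluorescence at 544/590 nm excitation/emission.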
Diaphorase inh: inhibits diaphorase or chemically oxidizes, flagging diaphorase assay artifacts; hit rate 0.69% among 190,000; inhibition, % at 20 µM; diaphorase resazurin-to-resorufin fluorescence, NADH, 16 min; bacterial (C. kluyveri) enzyme, not human;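 active means primary screen inhibition at 20 µM above a set limit, cut at about 50% in these data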;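 further: plate controls were DMSO with full reaction for no effect and wells lacking NADH for full effect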
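Assay system: diaphorase enzyme from Clostridium kluyveri; Input: enzyme working solution with 0.14 U/mL diaphorase; Timing: 16 min at room temperature; Technique: resorufin fluorescence, excitation 544 nm, emission 590 nm; Benchmarks: positive control minus NADH, DMSO neutral control.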
FLuc act counter: firefly luciferase counter-screen for stimulation assays. ATPlite luciferase biochemical, luminescence, 10 min; 0 = ATP-free wells, 1 = DMSO control. activation factor at 10 µM. 200,000 tested, under 10 active. AID 1027;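 active means luciferase activation factor, scaled between plate controls, of at least 2 with compound at 10 µM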
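System: cell-free luciferase reagent; medium: PBS as buffer for the ATP substrate; doses: test compounds dosed from 2 mM stocks in 100% DMSO; incubation: 10 min, room temperature; measured by: luminescence from luciferase reaction; read-out: luciferase activation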
Active calls of the source: *. Most compounds without a hit are left out; they make up all but 2.3% or so of the library.

SMILES	FLuc inhib CS	G6PDH counter	Diaphorase act	Diaphorase inh	FLuc act counter
COc1ccc(OCC(=O)N/N=C(\C)c2ccc(-n3ccnc3)cc2)cc1	57*	8	1	3	0.4
COc1ccc2c(c1OC)C(=O)OC2C1c2c(cc3c(c2OC)OCO3)CCN1C (configuration not stated)	-5	8	0.7	30	1.1
Cc1ccc(C(=O)Nc2ccc(O)cc2C(=O)O)cc1	59*	-2	0.8	20	0.4
CCn1c2ccc(Cl)cc2c2nc3ccccc3nc21	-11	6	0.8	18	1.1
Cc1ccc2nc(-c3ccc(NS(=O)(=O)c4ccc(F)c(F)c4)cc3)sc2c1	55*	12	0.8	19	0.5
O=C(N/N=C/c1ccc(OC(F)F)cc1)C1=COCCO1	68*	1	1.1	-8	0.3
COC(=O)/C=C/c1ccc2c(c1)OCO2	9	6	1	2	0.9
COc1cccc2cc(-c3ccccc3)c(=O)oc12	60*	2	1.1	-6	0.4
Clc1ccccc1Cc1noc(CN2CCCCC2c2ccccn2)n1 (configuration not stated)	-6	0	1	3	1.1
CCn1cc(-c2cc(C(=O)O)c3ccccc3n2)cn1	83*	4	1	2	0.2
O=C(N/N=C/c1sc(N2CCCCC2)nc1-c1cccs1)C1CC1	7	8	0.9	7	0.9
O=C(OCc1ccc(Cl)cc1Cl)c1ccncc1	-4	7	1	-3	1
O=C1C(Nc2cccc(O)c2)=C(N2CCCCC2)C(=O)c2ccccc21	-1	59*	0.9	10	1
CCOC(=O)C1=C(C)N(C)C(=S)NC1c1cc(OC)ccc1OC (configuration not stated)	-6	7	0.9	6	1.1
CCn1c(-c2cc(-c3ccc(OC(C)C)cc3)nc3ccccc23)n[nH]c1=S	72*	-1	0.8	20	0.3
CSCCNC(=O)c1ccc(C(C)(C)C)cc1	74*	-6	0.9	11	0.3
O=C(c1ccc2nc(-c3ccco3)c(-c3ccco3)nc2c1)N1CCN(c2ncccn2)CC1	-2	27	0.3	66*	1
O=C(Nc1nccs1)c1cc2c(s1)CCCCC2	94*	7	0.9	12	0.1
Cc1ccc(-c2cn3cccc(C)c3n2)cc1	69*	14	1	-3	0.3
CCOC(=O)N1CCC(N(CCN(C)C)C(=S)Nc2ccc(Oc3ccccc3)cc2)CC1	-6	1	0.9	15	1.1
O=C1OCCC1Sc1nnc(-c2ccc(O)cc2)o1 (configuration not stated)	14	19	1	2	0.9
Cc1ccc(NC(=S)C2=C(O)c3ccccc3N(C)S2(=O)=O)cc1	42	2	0.7	28	0.6
COCn1c(COc2ccc3ccccc3c2)nc2ccccc21	60*	8	0.8	24	0.4
C=C(C)C1CC=C(C)/C(=N\NC(=S)Nc2ccc(C)cc2)C1 (configuration not stated)	-3	5	0.3	66*	1
O=C(CSc1nccc(=O)[nH]1)N1c2ccccc2CCc2ccccc21	-4	3	0.8	22	1
SMILES	FLuc inhib CS	G6PDH counter	Diaphorase act	Diaphorase inh	FLuc act counter
CCOC(=O)c1cnc(-n2nc(C)cc2C)nc1N(C)C	80*	10	0.9	12	0.2
Cc1ccc2oc(-c3ccccc3)nc2c1	76*	2	0.9	8	0.2
CC(=O)n1cc([C@@H]2C=C(C(=O)Nc3ccccc3)O[C@H](OCc3ccc(CO)cc3)C2)c2ccccc21	-3	5	0.5	51*	1
S=c1[nH]nc(-c2ccncc2)n1/N=C/C=C/c1ccco1	1	8	0.3	71*	1
Fc1ccc(Oc2ncccn2)c(F)c1	-8	12	0.9	7	1.1
CCOCCCNC(=O)c1cc(=O)n(Cc2cccc(C)c2)c2ccccc12	-5	4	1	0	1.1
Cc1ccc(C(=O)N(C)c2ccc(OCC(=O)N3c4ccc(C)cc4C4CN(C)CCC43)cc2)cc1 (configuration not stated)	88*	-2	0.9	6	0.1
COc1ccc(-c2noc(CSc3nc(-c4ccccc4)cc(=O)[nH]3)n2)cc1OC	3	14	0.3	67*	1
O=C1c2cccc3c(Nc4ccccc4Cl)c([N+](=O)[O-])cc(c23)C(=O)N1CCO	-2	16	0.4	56*	1
CC(=O)Nc1cccc(-c2nc3ccccc3s2)c1	23	14	0.8	16	0.8
O=C(Nc1ccc(F)cc1)Nc1nnc(-c2ccco2)s1	2	3	0.9	7	1
Cc1cc(C(C)C)n2c(nc3ccccc32)c1C#N	-6	0	0.9	13	1.1
O=c1c2ccccc2c(C=NC2CCN(Cc3ccccc3)CC2)c(O)n1Cc1ccc2c(c1)OCO2	-4	-4	0.9	10	1
O=C(C1=C[C@@H](c2ccc3c(c2)OCO3)C[C@@H](OCCCCO)O1)N1CCN(Cc2ccc3c(c2)OCO3)CC1	-3	8	0.8	18	1
Cc1nc2ccc3nc(NC(=O)c4ccc5c(c4)OCCO5)sc3c2s1	10	-1	0.9	13	0.9
COc1ccc(C(=O)/C(C#N)=N/Nc2cccc([N+](=O)[O-])c2)cc1	-4	8	0.9	14	1
CCC(=O)N(C1=C(NC)C(=O)c2ccccc2C1=O)C(C)C	-3	41	0.8	22	1
Cc1cccc(-n2c(SCC(=O)N3CCCC3)nc3n[nH]c(C)c3c2=N)c1	-4	9	0.3	68*	1
CCC(=O)Nc1cc2nn(-c3ccc(C)cc3)nc2cc1C	66*	0	1.1	-9	0.3
COc1ccc(N=Cc2[nH]c3ccccc3c2O)cc1	86*	4	0.6	40	0.1
O=C(Nc1ccc(N2CCCCC2)c(Cl)c1)c1ncn[nH]1	57*	15	1	1	0.4
Cc1cc(C)c(S(=O)(=O)/N=C2/C=C(Sc3ncn[nH]3)C(=O)c3ccccc32)cc1C	6	51*	0.5	50	0.9
Cc1cc(NC(=O)CSc2ccc(-c3nc4cc(C)c(C)cc4[nH]3)cn2)no1	61*	6	1.1	-11	0.4
COc1ccccc1-c1cc2nc(C)c(CCC(=O)NC(C)CCc3ccco3)c(C)n2n1 (configuration not stated)	2	3	0.8	18	1
Cc1ccc(N/N=C(\C#N)C(=N)N2CCOCC2)cc1	16	1	0.9	10	0.8
N#Cc1c(-c2ccco2)cc(-c2cccnc2)nc1N	-1	11	0.5	52*	1
O=C(NC1CC1)c1cccc(Nc2ccc(-c3ccc4c(c3)OCCO4)nn2)c1	83*	-21	0.8	24	0.2
CCOC(=O)C1=C(C)N=C2SC(C(=O)OC)=CC(=O)N2C1c1cc(OC)c(OC)c(OC)c1 (configuration not stated)	-8	11	0.8	18	1.1

Bioassay records: PubChem, Sanford-Burnham Center for Chemical Genomics
